According to ChEMBL document CHEMBL1287649, “Synthesis and anti-tubercular and antimicrobial activities of some 2r,4c-diaryl-3-azabicyclo[3.3.1]nonan-9-one N-isonicotinoylhydrazone derivatives” (2010):

What was measured:
[1] = tested on: Mycobacterium tuberculosis; assay: Antitubercular activity against isoniazid-resistant Mycobacterium tuberculosis assessed as reduction of relative light unit at 1 ug/ml after 72 hrs by luciferase reporter phage assay relative to control; format: functional; design: scale not given: the % may be the effect or the level left
Procedure, shortened: (§1)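 Luciferase reporter phage assay. Luminescence (RLU) integrated for 10 s on a luminometer, in duplicate per sample and averaged. Percent RLU reduction calculated against untreated control. Run repeated if the control mean RLU was below 1000.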

[2] = tested on: Mycobacterium tuberculosis; assay: Antitubercular activity against isoniazid-resistant Mycobacterium tuberculosis assessed as reduction of relative light unit at 2 ug/ml after 72 hrs by luciferase reporter phage assay relative to control; format: functional; design: scale not given: the % may be the effect or the level left; procedure, shortened: as §1

Compound	Activity [1] [%]	Activity [2] [%]
O=C(N/N=C1\C2CCCC1[C@H](c1ccc(Cl)cc1)N[C@@H]2c1ccc(Cl)cc1)c1ccncc1	63.61	73.28
O=C(N/N=C1\C2CCCC1[C@H](c1ccccc1)N[C@@H]2c1ccccc1)c1ccncc1	69.6	77.52
Cc1ccc([C@H]2N[C@@H](c3ccc(C)cc3)C3CCCC2/C3=N\NC(=O)c2ccncc2)cc1	62.3	71.07
COc1ccc([C@H]2N[C@@H](c3ccc(OC)cc3)C3CCCC2/C3=N\NC(=O)c2ccncc2)cc1	67.07	74.19
O=C(N/N=C1\C2CCCC1[C@H](c1ccc(F)cc1)N[C@@H]2c1ccc(F)cc1)c1ccncc1	67.63	75.08
COc1cccc([C@H]2N[C@@H](c3cccc(OC)c3)C3CCCC2/C3=N\NC(=O)c2ccncc2)c1	69.18	78.33
O=C(N/N=C1\C2CCCC1[C@H](c1cccc(Cl)c1)N[C@@H]2c1cccc(Cl)c1)c1ccncc1	65.42	75.83
NNC(=O)c1ccncc1 [ISONIAZID]	89.65	95.85
